Assay results from publication PMC6923798 (Bioorganic chemistry, 2018).
Like-named read-outs stand apart in the source and are kept apart here.

Tests used:
[1] = test system: KG-1a; assay: MTT anti-proliferative assay; assay type: cell-based, human; settings: read-out: IC50 ± SD, KG-1a
[2] = molecular target: EGFR (Homo sapiens, UniProt P00533); assay: EGFR kinase assay; assay type: biochemical
[3] = molecular target: c-Src (Homo sapiens, UniProt P12931); assay: Src kinase assay; assay type: biochemical
[4] = test system: K-562; assay: MTT anti-proliferative assay; assay type: cell-based, human; settings: read-out: IC50 ± SD, K-562
[5] = test system: RPMI-8226 cell line; assay: NCI in vitro one dose anticancer assay; assay type: cell-based; settings: Homo sapiens, RPMI-8226, 48 h, read-out: % growth inhibition
Summary of the method: (§1)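 NCI protocol. Test compound added once at 10−5 M to ~60 human tumour lines from nine subpanels. Incubated 48 h at 37 °C, 5% CO2, 95% air, 100% relative humidity. Endpoint by sulforhodamine B protein staining with spectrophotometric absorbance. Growth of treated cells reported as percent of untreated cells.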

[6] = test system: Jurkat; assay: MTT anti-proliferative assay; assay type: cell-based, human; settings: read-out: IC50 ± SD, Jurkat
[7] = test system: IL-6; assay: IL-6 ELISA in K-562 cells; assay type: cell-based, human; settings: Homo sapiens, K562, 24 h, read-out: IL-6 protein levels (% of control)
Summary of the method: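 K-562 cells exposed 24 h to vehicle (DMSO), test compound at 10 μM or dexamethasone (positive control). IL-6 secreted into cell-free supernatant quantified by human IL-6 ELISA kit. Expressed as % of vehicle control, mean ± SD of three independent experiments, each in triplicate. Time course: in 12-well plates, medium changed when compound (10 μM) added, and media sampled at 0, 1, 4, 8, 12, 24, 48 h.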

[8] = test system: SR cell line; assay: NCI in vitro one dose anticancer assay; assay type: cell-based; settings: Homo sapiens, 48 h, read-out: % growth inhibition
Summary of the method: as §1

[9] = test system: STAT3; assay: STAT3 activation assay; assay type: cell-based, human; settings: K-562 cells, 10 μM, 24 h, nuclear extracts
Summary of the method: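 K562 cells seeded overnight in 10 cm plates, then given vehicle, test compound (10 μM) or WP1066 (positive control) for 24 h. Nuclear fractions extracted by kit. STAT3 activation measured in nuclear extracts by TransAM STAT3 ELISA per manufacturer. Mean ± SD of three independent experiments, each in triplicate.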

[10] = read-out: EGFR (IC50 μM), PGT substrate, ATP 50 μM
[11] = read-out: Src (IC50 μM), PGT substrate, ATP 50 μM

Sequence of c-Src (P12931 whole entry): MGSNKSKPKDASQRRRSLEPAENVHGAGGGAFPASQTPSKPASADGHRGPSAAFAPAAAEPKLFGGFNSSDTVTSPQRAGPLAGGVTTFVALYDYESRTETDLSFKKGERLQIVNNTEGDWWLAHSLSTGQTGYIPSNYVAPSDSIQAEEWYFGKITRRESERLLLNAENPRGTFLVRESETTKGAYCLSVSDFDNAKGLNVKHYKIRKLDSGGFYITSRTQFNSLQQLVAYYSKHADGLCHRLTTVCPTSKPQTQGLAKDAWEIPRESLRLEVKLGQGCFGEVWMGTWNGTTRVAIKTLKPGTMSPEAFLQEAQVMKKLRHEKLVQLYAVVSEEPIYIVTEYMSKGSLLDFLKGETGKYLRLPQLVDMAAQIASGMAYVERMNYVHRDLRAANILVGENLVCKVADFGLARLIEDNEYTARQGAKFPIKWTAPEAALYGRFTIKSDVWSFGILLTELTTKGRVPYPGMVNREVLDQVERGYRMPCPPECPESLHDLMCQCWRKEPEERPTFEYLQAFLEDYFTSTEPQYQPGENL
Sequence of EGFR (P00533 25-1210): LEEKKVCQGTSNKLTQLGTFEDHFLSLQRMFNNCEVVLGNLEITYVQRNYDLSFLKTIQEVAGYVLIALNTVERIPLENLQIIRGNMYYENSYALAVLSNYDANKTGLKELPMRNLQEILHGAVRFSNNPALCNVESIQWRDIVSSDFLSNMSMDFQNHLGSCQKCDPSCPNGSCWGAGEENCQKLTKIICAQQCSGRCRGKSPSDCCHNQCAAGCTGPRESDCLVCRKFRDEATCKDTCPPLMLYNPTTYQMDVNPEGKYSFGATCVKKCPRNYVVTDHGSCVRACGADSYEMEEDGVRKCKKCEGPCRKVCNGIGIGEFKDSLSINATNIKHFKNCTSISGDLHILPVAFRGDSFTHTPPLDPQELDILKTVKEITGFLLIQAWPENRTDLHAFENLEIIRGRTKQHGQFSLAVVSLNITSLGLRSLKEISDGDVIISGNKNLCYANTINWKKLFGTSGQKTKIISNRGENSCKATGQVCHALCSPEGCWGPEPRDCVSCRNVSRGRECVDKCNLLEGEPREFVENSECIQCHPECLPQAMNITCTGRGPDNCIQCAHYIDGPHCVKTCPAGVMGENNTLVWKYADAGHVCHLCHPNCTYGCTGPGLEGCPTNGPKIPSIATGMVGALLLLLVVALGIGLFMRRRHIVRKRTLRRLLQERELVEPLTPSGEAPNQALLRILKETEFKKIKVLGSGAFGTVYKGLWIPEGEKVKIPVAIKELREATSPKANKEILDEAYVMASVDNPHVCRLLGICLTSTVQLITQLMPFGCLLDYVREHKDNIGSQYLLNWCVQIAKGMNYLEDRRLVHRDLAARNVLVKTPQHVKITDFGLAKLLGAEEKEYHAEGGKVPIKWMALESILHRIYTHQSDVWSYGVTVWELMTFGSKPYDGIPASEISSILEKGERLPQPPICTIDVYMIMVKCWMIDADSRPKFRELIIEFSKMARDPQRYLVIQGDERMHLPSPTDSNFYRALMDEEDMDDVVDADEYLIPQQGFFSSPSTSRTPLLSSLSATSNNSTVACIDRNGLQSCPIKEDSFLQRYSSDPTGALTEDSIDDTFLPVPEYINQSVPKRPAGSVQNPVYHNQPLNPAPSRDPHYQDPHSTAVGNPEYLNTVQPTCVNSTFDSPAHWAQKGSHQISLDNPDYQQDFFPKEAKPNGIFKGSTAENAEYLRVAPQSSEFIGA

| SMILES | IC50 ([1]; Homo sapiens, KG-1a, 24 h) [µM] | IC50 [2] [µM] | IC50 [3] [µM] | IC50 ([4]; Homo sapiens, K562, 24 h) [µM] | inhibition at 10 µM [5] [%] | IC50 ([6]; Homo sapiens, Jurkat, 24 h) [µM] | activity at 10 µM [7] [%] | inhibition at 10 µM [8] [%] | inhibition of STAT3 activation [9] | IC50 ([1]; MTT, 24 h treatment) [µM] | IC50 [2, 10] [µM] | IC50 [3, 11] [µM] | IC50 ([4]; MTT, 24 h treatment) [µM] | IC50 ([6]; MTT, 24 h treatment) [µM] |
| --- | --- | --- | --- | --- | --- | --- | --- | --- | --- | --- | --- | --- | --- | --- |
| COc1ccc(-c2nnc(SCC(=O)Nc3ccc(C(=O)C=Cc4ccccc4)cc3)o2)cc1 [Compound 8j, 2-(5-(4-Methoxyphenyl)-1,3,4-oxadiazol-2-ylthio)-N-(4-(3-phenylacryloyl)phenyl)acetamide] | 25.2 ± 0.48 | 11.5 ± 1.24 | 25.3 ± 1.56 | 22.6 ± 2.34 | 31.3 to 144 | 31.1 ± 0.46 |  |  |  |  |  |  |  |  |
| COc1ccc(C=CC(=O)c2ccc(NC(=O)CSc3nnc(-c4ccccc4)o3)cc2)cc1OC [Compound 8c, N-(4-(3-(3,4-Dimethoxyphenyl)acryloyl)phenyl)-2-((5-phenyl-1,3,4-oxadiazol-2-yl)thio)acetamide] | 95.2 ± 3.88 | 64.3 ± 3.56 | 57.3 ± 2.4 | 69.5 ± 5.15 |  | 75.2 ± 1.25 | 82 to 98 |  |  |  |  |  |  |  |
| COc1ccc(-c2nnc(SCC(=O)Nc3ccc(C(=O)C=Cc4ccccc4)cc3)o2)cc1OC [Compound 8o, N-(4-Cinnamoylphenyl)-2-((5-(3,4-dimethoxyphenyl)-1,3,4-oxadiazol-2-yl)thio)acetamide] | 65.6 ± 2.31 | 71.1 ± 3.25 | 51.2 ± 5.6 | 58.4 ± 5.45 |  | 94.1 ± 5.31 | 82 to 98 |  |  |  |  |  |  |  |
| COc1cc(-c2nnc(SCC(=O)Nc3ccc(C(=O)C=Cc4ccc(Cl)cc4)cc3)o2)cc(OC)c1OC [Compound 8u, N-(4-(3-(4-Chlorophenyl)acryloyl)phenyl)-2-((5-(3,4,5-trimethoxy-phenyl)-1,3,4-oxadiazol-2-yl)thio)acetamide] | 95.7 ± 2.48 | 55.4 ± 4.35 | 53.1 ± 5.6 | 84.2 ± 4.36 |  | > 100 | 82 to 98 |  |  |  |  |  |  |  |
| O=C(CSc1nnc(-c2ccc(Cl)cc2)o1)Nc1ccc(C(=O)C=Cc2ccccc2)cc1 [Compound 8e, 2-((5-(4-Chlorophenyl)-1,3,4-oxadiazol-2-yl)thio)-N-(4-cinnamoylphenyl)acetamide] | > 100 | 59.4 ± 5.63 | 74.4 ± 3.6 | 93.3 ± 5.21 | 31.3 to 144 | > 100 | 82 to 98 | 32.9 to 160 |  |  |  |  |  |  |
| COc1ccc(C=CC(=O)c2ccc(NC(=O)CSc3nnc(-c4ccc(OC)c(OC)c4)o3)cc2)cc1OC [Compound 8r, 2-((5-(3,4-Dimethoxyphenyl)-1,3,4-oxadiazol-2-yl)thio)-N-(4-(3-(3,4-di-methoxyphenyl)acryloyl)phenyl)acetamide] | 93.1 ± 1.14 | 63.3 ± 2.36 | 76.2 ± 3.65 | > 100 |  | > 100 | 82 to 98 |  |  |  |  |  |  |  |
| O=C(CSc1nnc(-c2ccc(Cl)cc2)o1)Nc1ccc(C(=O)C=Cc2ccc(Cl)cc2)cc1 [Compound 8f, 2-((5-(4-Chlorophenyl)-1,3,4-oxadiazol-2-yl)thio)-N-(4-(3-(4-chloro-phenyl)acryloyl)phenyl)acetamide] | 91.5 ± 4.15 | 64.7 ± 3.65 | 50.3 ± 3.5 | 82.3 ± 3.08 |  | 88.6 ± 1.35 | 82 to 98 |  |  |  |  |  |  |  |
| COc1ccc(-c2nnc(SCC(=O)Nc3ccc(C(=O)C=Cc4ccc(Cl)cc4)cc3)o2)cc1 [Compound 8k, 2-(5-(4-Methoxyphenyl)-1,3,4-oxadiazol-2-ylthio)-N-(4-(3-(4-chloro-phenyl)acryloyl)phenyl)acetamide] | 71.1 ± 1.22 | 18.3 ± 2.35 | 33.6 ± 2.35 | 58.4 ± 3.75 |  | 62.7 ± 2.71 |  |  |  |  |  |  |  |  |
| COc1cc(C=CC(=O)c2ccc(NC(=O)CSc3nnc(-c4cc(OC)c(OC)c(OC)c4)o3)cc2)cc(OC)c1OC [Compound 8x, 2-((5-(3,4,5-Trimethoxyphenyl)-1,3,4-oxadiazol-2-yl)thio)-N-(4-(3-(3,4,5-trimethoxyphenyl)acryloyl)phenyl)acetamide] | 71.5 ± 1.18 | 20.5 ± 1.35 | 35.1 ± 3.26 | 62.1 ± 3.07 | 31.3 to 144 | 69.17 ± 0.15 | 30 to 75 | 32.9 to 160 | moderate activities |  |  |  |  |  |
| COc1cc(C=CC(=O)c2ccc(NC(=O)CSc3nnc(-c4ccccc4)o3)cc2)cc(OC)c1OC [Compound 8d, N-(4-(3-(3.4.5-Trimethoxyphenyl)acryloyl)phenyl)-2-((5-phenyl-1,3,4-oxadiazol-2-yl)thio)acetamide] |  |  |  |  |  |  |  |  |  | 31.3 ± 1.05 | 11.2 ± 1.25 | 13.4 ± 1.6 | 22.8 ± 1.32 | 28.3 ± 0.62 |
| COc1ccc(/C=C/C(=O)c2ccc(NC(=O)CSc3nnc(-c4ccc(OC)cc4)o3)cc2)cc1 [Compound 8l, 2-(5-(4-Methoxyphenyl)-1,3,4-oxadiazol-2-ylthio)-N-(4-((E)-3-(4-methoxyphenyl)acryloyl)phenyl)acetamide] | 38.3 ± 2.45 | 12.3 ± 1.35 | 25 ± 3.46 | 35.2 ± 2.05 |  | 33.3 ± 1.22 |  |  |  |  |  |  |  |  |
| COc1ccc(C=CC(=O)c2ccc(NC(=O)CSc3nnc(-c4ccc(OC)c(OC)c4)o3)cc2)cc1 [Compound 8q, 2-((5-(3,4-Dimethoxyphenyl)-1,3,4-oxadiazol-2-yl)thio)-N-(4-(3-(4-methoxyphenyl)acryloyl)phenyl)acetamide] | 45.3 ± 2.31 | 11.4 ± 1.54 | 29.5 ± 1.23 | 40.2 ± 2.82 |  | 31.9 ± 1.3 | 30 to 75 |  | moderate activities |  |  |  |  |  |
| COc1ccc(C=CC(=O)c2ccc(NC(=O)CSc3nnc(-c4cc(OC)c(OC)c(OC)c4)o3)cc2)cc1OC [Compound 8w, N-(4-(3-(3,4-Dimethoxyphenyl)acryloyl)phenyl)-2-((5-(3,4,5-trimethoxyphenyl)-1,3,4-oxadiazol-2-yl)thio)acetamide] | > 100 | 48.3 ± 2.36 | 60.3 ± 2.5 | 90.3 ± 2.91 |  | > 100 | 82 to 98 |  |  |  |  |  |  |  |
| COc1ccc(C=CC(=O)c2ccc(NC(=O)CSc3nnc(-c4ccc(Cl)cc4)o3)cc2)cc1OC [Compound 8h, 2-(5-(4-Chlorophenyl)-1,3,4-oxadiazol-2-ylthio)-N-(4-(3-(3,4-dimethoxy-phenyl)acryloyl)phenyl)acetamide] | 84.6 ± 5.21 | 30.2 ± 2.35 | 41.4 ± 4.5 | 72.1 ± 3.32 |  | 78.1 ± 2.1 |  |  |  |  |  |  |  |  |
| COc1ccc(C=CC(=O)c2ccc(NC(=O)CSc3nnc(-c4ccc(Cl)cc4)o3)cc2)cc1 [Compound 8g, 2-(5-(4-Chlorophenyl)-1,3,4-oxadiazol-2-ylthio)-N-(4-(3-(4-methoxy-phenyl)acryloyl)phenyl)acetamide] | 55.6 ± 1.34 | 12.7 ± 1.25 | 22.1 ± 2.15 | 13.1 ± 1.65 |  | 41.2 ± 0.91 |  |  |  |  |  |  |  |  |
| COc1cc(-c2nnc(SCC(=O)Nc3ccc(C(=O)C=Cc4ccccc4)cc3)o2)cc(OC)c1OC [Compound 8t, N-(4-Cinnamoylphenyl)-2-((5-(3,4,5-trimethoxyphenyl)-1,3,4-oxadiazol-2-yl)thio)acetamide] | 84.6 ± 1.28 | 22.3 ± 2.35 | 40.2 ± 1.34 | 73.2 ± 3.72 |  | 76.4 ± 1.31 | 30 to 75 |  |  |  |  |  |  |  |
| COc1cc(C=CC(=O)c2ccc(NC(=O)CSc3nnc(-c4ccc(Cl)cc4)o3)cc2)cc(OC)c1OC [Compound 8i, 2-(5-(4-Chlorophenyl)-1,3,4-oxadiazol-2-ylthio)-N-(4-(3-(3,4,5-trimethoxyphenyl)acryloyl)phenyl)acetamide] | 79 ± 3.02 | 29.3 ± 3.65 | 43.7 ± 3.5 | 55.3 ± 4.89 |  | 62.6 ± 1.37 |  |  |  |  |  |  |  |  |
| N.N.[Cl][Pt][Cl] [Cisplatin, reference compound] |  |  |  |  |  |  |  |  |  | 12.2 ± 3.41 |  |  | 3.21 ± 0.45 | 15.1 ± 1.35 |
| O=C(CSc1nnc(-c2ccccc2)o1)Nc1ccc(C(=O)C=Cc2ccc(Cl)cc2)cc1 [Compound 8b, N-(4-(3-(4-Chlorophenyl)acryloyl)phenyl)-2-((5-phenyl-1,3,4-oxadiazol-2-yl)thio)acetamide] | 82.2 ± 4.56 | 35.1 ± 1.36 | 44.1 ± 3.5 | 75.4 ± 4.61 |  | 78.7 ± 2.13 | 30 to 75 |  | moderate activities |  |  |  |  |  |
| COc1ccc(-c2nnc(SCC(=O)Nc3ccc(C(=O)C=Cc4ccc(OC)c(OC)c4)cc3)o2)cc1 [Compound 8m] |  |  |  |  |  |  |  |  |  | 31.5 ± 0.42 | 10.2 ± 0.36 | 12.5 ± 0.3 | 23.1 ± 0.28 | 28.4 ± 0.85 |
